{"source": "paper PMC7003773", "about": "(Clinical Pharmacology in Drug Development, 2019)", "key": {"[1]": {"test": "Population pharmacokinetic analysis of clinical plasma concentration data", "type": "in vivo, human", "how_it_was_run": "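Plasma sampled 1, 18, 23 and 36–48 h post-infusion. Assayed by LC-MS/MS (0.5–500 µg/mL), sub-0.5 µg/mL values dropped. Modelled in NONMEM with FOCE, log-normal IIV, stepwise covariates (forward P < .01, backward P < .001) and bootstrap uncertainty. T1/2 taken from 100 000 parameter draws.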"}, "[2]": {"test_system": "Staphylococcus aureus, Streptococcus pyogenes, Streptococcus dysgalactiae, vancomycin-susceptible Enterococcus faecalis", "test": "MIC distributions from 2017 surveillance program", "type": "cell-based", "conditions": "2017 surveillance data, United States and Europe, 4 most relevant species", "how_it_was_run": "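Isolates came from the 2017 surveillance program: 70 US medical centers across 9 Census regions and 38 centers in 18 European countries. MICs were determined centrally at one reference laboratory by CLSI M07-A10 (2015) dilution methods. Isolate counts: S. aureus n = 8833, S. pyogenes n = 941, S. dysgalactiae n = 312, vancomycin-susceptible E. faecalis n = 1060. Distributions were plotted as histograms on a log MIC axis.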"}, "serum albumin": {"test_system": "serum albumin", "conditions": "intravenous dose; unchanged by drug concentration, renal impairment or hepatic function; cited from earlier work"}, "[3]": {"conditions": "cited from earlier work"}, "S. aureus": {"test_system": "S. aureus", "conditions": "neutropenic murine thigh model; cited from earlier work"}, "[4]": {"conditions": "final popPK model, typical value"}}, "note": "Where two headings read alike, the source gives them in different places.", "data": [{"smiles": "CN[C@H]1C(=O)N[C@@H]2Cc3ccc(cc3)Oc3cc4cc(c3O[C@@H]3O[C@H](C(=O)O)[C@@H](O)[C@H](O)[C@H]3NC(=O)CCCCCCCCC(C)C)Oc3ccc(cc3Cl)[C@@H](O)[C@@H]3NC(=O)[C@H](NC(=O)[C@@H]4NC(=O)[C@@H](NC2=O)c2cc(cc(O)c2Cl)Oc2cc1ccc2O)c1ccc(O)c(c1)-c1c(O[C@H]2O[C@H](CO)[C@@H](O)[C@H](O)[C@@H]2O)cc(O)cc1[C@@H](C(=O)NCCCN(C)C)NC3=O", "note": "[dalbavancin]", "values": [{"measurement": "total volume of distribution", "setting": "[1]; 3-compartment popPK model", "value": "~15", "unit": "L"}, {"measurement": "T1/2", "setting": "[1]; calculated from 100 000 random samples drawn from mean and covariance of estimated model parameters", "value": 8.77, "unit": "days"}, {"measurement": "Q2, distributional clearance", "setting": "[1]; final popPK model, no IIV", "value": 0.288, "unit": "L/h"}, {"measurement": "Q3, distributional clearance", "setting": "[1]; final popPK model, no IIV", "value": 2.11, "unit": "L/h"}, {"measurement": "V1, central volume of distribution", "setting": "[1]; [4]", "value": 3.04, "unit": "L"}, {"measurement": "V2", "setting": "[1]; [4]", "value": 8.78, "unit": "L"}, {"measurement": "V3", "setting": "[1]; [4]", "value": 3.28, "unit": "L"}, {"measurement": "rightmost histogram bar of the MIC distributions (highest MIC observed)", "setting": "[2]", "value": 0.25}, {"measurement": "fraction bound to serum albumin / plasma protein", "setting": "serum albumin", "value": "approximately 93%"}, {"measurement": "total volume of distribution (Vd)", "setting": "[3]", "value": "~16", "unit": "L"}, {"measurement": "total drug clearance", "setting": "[3]; healthy subjects", "value": "approximately 0.04 L/h"}, {"measurement": "fraction of dose excreted as minor metabolite", "setting": "[3]; healthy volunteers, 1000 mg intravenous dose of dalbavancin, by 42 days postdose", "value": 12, "unit": "%"}, {"measurement": "fraction of dose excreted in the feces", "setting": "[3]; healthy volunteers, 1000 mg intravenous dose, by 42 days postdose", "value": "one‐third"}, {"measurement": "fraction of dose excreted in urine unmodified", "setting": "[3]; healthy volunteers, 1000 mg intravenous dose", "value": "one‐third"}, {"measurement": "terminal half-life", "setting": "[3]; intravenous", "value": "> 14", "unit": "days"}, {"measurement": "total drug clearance", "setting": "[3]; patients", "value": "~0.058", "unit": "L/h"}, {"measurement": "2-log kill target, fAUC/MIC", "setting": "S. aureus", "value": 111.1}]}]}
